F508del corr – correctors of CFTR F508del function in bronchial epithelial cells. CFBE cells, YFP halide quenching; stimulated with forskolin plus potentiator P3; % fluorescence drop versus neutral controls. activity (quench increase), % at 7.58 µM. 0.36% of 350,000 active. AID 720511;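 active = mean added fluorescence quench of at least 8% versus neutral control, with both replicates also reaching 8%; inconclusive = only one of the mean or replicate conditions met; inactive = mean below 8% and not both replicates reaching 8%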;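 also: cells transiently co-express mutant CFTR-F508del with the halide-sensitive YFP; corrector assay measuring rescue of mutant channel to the surface after 24 h compound exposure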
PDI inh – PDI (human) enzyme inhibition | AID 588391 | 0.052% of 350,000 active | inhibition, % at 10 µM | PDI insulin aggregation turbidity, A650, 90 min | P07237;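 active = mean inhibition across replicates of 30% or more, whatever share of single replicates reach that level; inconclusive = mean inhibition below 30% while every single replicate reaches 30%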
Target sequence (P07237 whole entry, looked up): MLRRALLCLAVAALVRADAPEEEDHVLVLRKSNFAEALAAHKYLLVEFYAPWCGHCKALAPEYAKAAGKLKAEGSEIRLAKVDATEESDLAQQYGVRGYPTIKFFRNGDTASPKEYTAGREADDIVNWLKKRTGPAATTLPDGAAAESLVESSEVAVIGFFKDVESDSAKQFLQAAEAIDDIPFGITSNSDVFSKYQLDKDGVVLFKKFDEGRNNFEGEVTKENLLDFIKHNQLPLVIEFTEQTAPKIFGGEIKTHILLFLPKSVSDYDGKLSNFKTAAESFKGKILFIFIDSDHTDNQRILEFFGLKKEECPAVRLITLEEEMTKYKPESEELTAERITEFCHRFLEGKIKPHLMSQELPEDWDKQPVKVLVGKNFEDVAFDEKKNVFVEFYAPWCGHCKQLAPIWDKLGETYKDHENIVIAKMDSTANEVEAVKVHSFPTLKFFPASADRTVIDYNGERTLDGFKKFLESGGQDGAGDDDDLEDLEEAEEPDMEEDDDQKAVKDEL
DENV2 CPE rescue – inhibitors of DENV2 cytopathic effect. DENV2-infected cells, cytopathic effect rescue, plate reader. 1.7% of 350,000 active. AID 651640. CPE inhibition, % at 9.99 µM; in the data active = CPE inhibition above about 20%, passing the limit was not always enough; inconclusive = no clear call, values can overlap the other calls; tested in BHK-21 cells
C2C12 statin – suppressors of simvastatin-induced myotoxicity in C2C12 myotubes | rescue of ATP level, % at 7.49 µM | ATP luminescence, 48 h; scaled: DMSO 0, geranylgeraniol control 100 | 0.78% of 330,000 active;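 active = mean ATP rescue above about 67%, or every replicate alone reaching that limit, limit read from the data, passing the limit was not always enough; inconclusive = no clear call, values can overlap the other calls; inactive = mean under the limit and some replicate under it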;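 also: myotubes were challenged with 10 µM simvastatin during compound exposure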
Cneo AK release – causes C. neoformans cell lysis; 0.2% of 360,000 active; lysis activity, % at 15 µM; AID 651654; adenylate kinase release luminescence, 4 h; normalised: neutral wells 0, clomiphene wells 100;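 active = mean lysis activity across replicates of at least 80%, whatever share of replicates individually reach that level; inactive = mean lysis activity below 80%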
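Schedule: static 4 h at 37 °C with compound, 1 h detection; system: C. neoformans cells; benchmarks: Clomiphene as positive control; buffer or medium: fresh YPD medium; measure: luminescence rise reflecting yeast cell lysis; measured by: luminescent adenylate kinase detection reagent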
ERp5 inh – ERp5 (human) disulfide isomerase inhibition. 0.05% of 350,000 active. AID 651711. inhibition, % at 9.99 µM. ERp5 insulin aggregation, absorbance 650 nm, 90 min. Q15084;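 active = mean replicate inhibition above about 25%, with every replicate also reaching it, limit read from the data, passing the limit was not always enough; inconclusive = only one of those two criteria met; inactive = neither criterion met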
Of the large screens only hits and unclear results are named; the others gave an inactive call. The list is not random: actives were taken first. Their share in the collection is about 2.3%.

O=C(NC1CC1)c1ccc(NC(=O)C2CCCC2)cc1	DENV2 CPE rescue 71.6
O=S(=O)(N[C@H]1CC[C@@H](CCn2cc(C3CC3)nn2)O[C@@H]1CO)c1ccc(F)cc1	none (no result: PDI inh)
COc1ccc(C#Cc2ccc3c(c2)O[C@H](CN(C)C(C)=O)[C@H](C)CN([C@H](C)CO)S3(=O)=O)cc1	none (no result: PDI inh)
O=C(O)C[C@H]1C[C@@H]2c3cc(NC(=O)C4CCOCC4)ccc3O[C@@H]2[C@@H](CO)O1	none (no result: PDI inh, ERp5 inh)
O=C1CCN(Cc2cccnc2)CCN1[C@H](CO)c1ccccc1	none
CCCC#Cc1cnc2c(c1)C(=O)N([C@H](C)CO)C[C@H](C)[C@@H](CN(C)C(=O)C1CCC1)O2	none (no result: PDI inh)
O=C(NCCCN1CCOCC1)c1sc2cc(Cl)ccc2c1Cl	F508del corr 11 (no result: C2C12 statin, Cneo AK release)
CN1C(=O)c2cc(NC(=O)C3CCCCC3)ccc2OC[C@@H]2O[C@@H](CC(=O)NC3CCCC3)CC[C@H]21	ERp5 inh 31 (no result: PDI inh)
CCCNC(=O)N[C@@H]1C=C[C@@H](CC(=O)NCCc2ccccc2)O[C@@H]1CO	none (no result: PDI inh, DENV2 CPE rescue, Cneo AK release, ERp5 inh)
CC(=O)c1cccc(NC(=S)NC2CCCCCCC2)c1	DENV2 CPE rescue inconclusive, Cneo AK release 129
O=C(O)c1ccc(N=NN2CCCCCC2)cc1	DENV2 CPE rescue 111.8 (no result: C2C12 statin, Cneo AK release)
O=C(NCC(c1cccnc1)N1CCN(c2ccc(F)cc2)CC1)c1ccc2c(c1)OCO2 (stereo not given)	C2C12 statin 121 (no result: F508del corr, DENV2 CPE rescue, ERp5 inh)
CNC[C@@H]1Oc2cc(C#Cc3ccccn3)ccc2S(=O)(=O)N([C@@H](C)CO)C[C@H]1C	none (no result: PDI inh)
COc1ccc(NC(=O)CSc2nnc(-c3ccccc3Cl)n2Cc2ccco2)c(OC)c1	C2C12 statin 115.0 (no result: F508del corr, DENV2 CPE rescue, ERp5 inh)
CCN(CC(=O)Nc1c(F)cccc1F)C(=O)c1cccc(S(=O)(=O)NCc2ccccc2)c1	DENV2 CPE rescue 80
Cc1noc(C)c1NC(=O)N(C)C[C@H]1OCCCC[C@H](C)Oc2ccc(NS(=O)(=O)c3cn(C)cn3)cc2C(=O)N([C@@H](C)CO)C[C@H]1C	DENV2 CPE rescue inconclusive (no result: PDI inh, ERp5 inh)
CN1CCC(=O)N([C@H](COc2ccccc2)Cc2ccccc2)CC1	DENV2 CPE rescue 20.0
C[C@@H]1CN([C@@H](C)CO)C(=O)c2cc(/C=C/c3ccccc3)cnc2O[C@H]1CN(C)C(=O)CN(C)C	none (no result: PDI inh)
CO[C@H]1CN(C)C(=O)c2cc(NC(C)=O)ccc2OC[C@@H](C)N(Cc2cncnc2)C[C@H]1C	none (no result: PDI inh)
C[C@@H]1CCCCO[C@@H](CN(C)S(=O)(=O)c2cn(C)cn2)[C@@H](C)CN([C@H](C)CO)C(=O)c2cc(NS(=O)(=O)c3cccs3)ccc2O1	DENV2 CPE rescue 30 (no result: PDI inh)
Cc1ccc(-n2nnnc2CNC(=O)c2ccc([N+](=O)[O-])o2)cc1C	C2C12 statin 80.3 (no result: Cneo AK release)
Cc1noc(C)c1COc1ccc(C(=O)NNC(=O)c2ccccc2)cc1	F508del corr 9.6 (no result: Cneo AK release)
CC(C)NC(=O)Nc1cccc2c1O[C@H](CN(C)C(=O)NC(C)C)[C@@H](C)CN([C@H](C)CO)C2=O	DENV2 CPE rescue inconclusive
COC(=O)C1=C(O)/C(=C\c2ccc(OCC(=O)Nc3ccccc3)cc2)N=C1C	C2C12 statin 104
O=C([C@H]1O[C@@H](n2ccc(=O)[nH]c2=O)[C@H](O)[C@@H]1O)N1CCN(c2ccc(Cl)cn2)CC1	DENV2 CPE rescue 45 (no result: PDI inh)
C[C@H](CO)N1C[C@H](C)[C@@H](CN(C)S(=O)(=O)c2cn(C)cn2)Oc2ccc(NC(=O)Nc3cccc4ccccc34)cc2CC1=O	DENV2 CPE rescue 86 (no result: PDI inh)
C[C@H]1CN([C@@H](C)CO)C(=O)c2cc(NC(=O)Cc3cn(C)c4ccccc34)ccc2O[C@H]1CN(C)S(=O)(=O)c1cccs1	C2C12 statin inconclusive (no result: PDI inh)
O=C1c2ccccc2C(=O)N1CN(C(=O)COc1ccccc1)c1ccc(F)cc1	C2C12 statin 114
COCC(=O)N1C[C@@H](C)[C@H](OC)CN(C)C(=O)c2ccc(NC(=O)C3CCC3)cc2OC[C@H]1C	none (no result: PDI inh)
C[C@@H]1CN([C@H](C)CO)C(=O)c2cc(NC(=O)Nc3cccc4ccccc34)ccc2O[C@@H]1CN(C)C(=O)Nc1cccc2ccccc12	ERp5 inh 33 (no result: PDI inh)
Cc1cccc(NC(=O)COc2ccc3c(c2)CCC3)n1	none (no result: Cneo AK release)
Cc1noc(C)c1NC(=O)Nc1ccc2c(c1)C(=O)N(C)[C@@H]1CC[C@H](CC(=O)NCc3ccc(Cl)cc3)O[C@@H]1CO2	none (no result: F508del corr, PDI inh)
Cc1ccc(-n2ncc3c(=O)n(CC(=O)NCC4CCCO4)cnc32)cc1 (stereo not given)	none (no result: F508del corr, DENV2 CPE rescue, ERp5 inh)
Cc1ccc(S(=O)(=O)N(C)C[C@H]2Oc3ccc(NC(=O)CCCN(C)C)cc3CC(=O)N([C@@H](C)CO)C[C@H]2C)cc1	DENV2 CPE rescue 43 (no result: PDI inh)
CCCC#Cc1ccc2c(c1)O[C@H](CN(C)C(=O)C1CCC1)[C@H](C)CN([C@H](C)CO)S2(=O)=O	DENV2 CPE rescue 36 (no result: PDI inh)
O=C(Oc1ccc(O)cc1)C12CC3CC(CC(C3)C1)C2	PDI inh 65.3 (no result: C2C12 statin, Cneo AK release)
Cc1ccc(S(=O)(=O)N(c2nc(NC(C)C)nc(NC(C)C)n2)n2cnnc2)cc1	DENV2 CPE rescue 24 (no result: C2C12 statin)
COc1ccc(NC(=O)Nc2ccc3c(c2)C(=O)N([C@H](C)CO)C[C@H](C)[C@H](CN(C)C(=O)Nc2c(C)noc2C)O3)cc1	none (no result: PDI inh)
Cc1noc(C)c1S(=O)(=O)Nc1cccc2c1O[C@H](CN(C)C(=O)NC(C)C)[C@H](C)CN([C@@H](C)CO)C2=O	DENV2 CPE rescue 88 (no result: PDI inh, C2C12 statin)
C[C@@H]1CN([C@H](C)CO)C(=O)c2cc(NS(=O)(=O)c3ccccc3)ccc2O[C@@H](C)CCCCO[C@@H]1CN(C)C(=O)C1CCCCC1	none (no result: PDI inh)
Cc1ccc(S(=O)(=O)Nc2cccc3c2O[C@@H](CN(C)C(=O)NC(C)C)[C@@H](C)CN([C@H](C)CO)C3=O)cc1	DENV2 CPE rescue 43 (no result: PDI inh)
Cc1ccc(S(=O)(=O)Nc2ccc3c(c2)CC(=O)N([C@@H](C)CO)C[C@@H](C)[C@H](CN(C)Cc2ccc(Oc4ccccc4)cc2)O3)cc1	C2C12 statin 83 (no result: PDI inh)
COc1ccc(S(=O)(=O)CCC(=O)NC2CCCCC2)cc1	C2C12 statin 87 (no result: F508del corr, DENV2 CPE rescue, ERp5 inh)
Cc1noc(C)c1NC(=O)Nc1ccc2c(c1)C(=O)N([C@H](C)CO)C[C@H](C)[C@H](CN(C)C(=O)C1CCCCC1)OCCCC[C@H](C)O2	none (no result: PDI inh, C2C12 statin)
C[C@@H]1CN([C@H](C)CO)C(=O)Cc2cc(NC(=O)C3CC3)ccc2O[C@H]1CN(C)S(=O)(=O)c1cn(C)cn1	none (no result: PDI inh)
CC(=O)c1ccc(Nc2nc(C(N)C3CCCCC3)cs2)cc1 (stereo not given)	none
CO/N=C/C(C#N)=C/c1ccc(OC)c(OC)c1	none (no result: C2C12 statin, Cneo AK release)
CC(CNC(=O)[C@H]1O[C@@H](n2cnc3c(=O)[nH]c(N)nc32)[C@H](O)[C@@H]1O)c1ccccc1 (stereo not given in full)	DENV2 CPE rescue 68 (no result: PDI inh, C2C12 statin, Cneo AK release)
CCC1(C)Cc2c(sc3[nH]c(=O)[nH]c(=O)c23)CS1 (stereo not given)	C2C12 statin 100 (no result: F508del corr, DENV2 CPE rescue, ERp5 inh)
C[C@@H]1CN([C@H](C)CO)C(=O)c2cc(C#Cc3ccc(F)cc3)cnc2O[C@H]1CN(C)C	none (no result: PDI inh)
